{"source": "ChEMBL document CHEMBL1154974", "about": "“Semi-automated high-throughput fluorescent intercalator displacement-based discovery of cytotoxic DNA binding agents from a large compound library” (Bioorg Med Chem Lett, 2010)", "key": {"Nucleic Acid [1]": {"tested_on": "Nucleic Acid", "experiment": "Binding affinity to poly dA/dT DNA assessed as change in melting temperature by thermal denaturation assay", "format": "nucleic-acid assay"}, "Nucleic Acid [2]": {"tested_on": "Nucleic Acid", "experiment": "Binding affinity to calf thymus DNA assessed as decrease in ethidium bromide fluorescence at 10 uM by HT-FID assay", "format": "nucleic-acid assay", "details": "Bos taurus"}, "Nucleic Acid [3]": {"tested_on": "Nucleic Acid", "experiment": "Binding affinity to G/C-rich DNA oligonucleotide assessed as change in melting temperature by thermal denaturation assay", "format": "nucleic-acid assay"}, "[4]": {"experiment": "Cytotoxicity against human SF-767 cells assessed as viable cells after 72 hrs by MTT assay", "format": "functional", "details": "SF767, 72 h, read-out: LC50 (the source's name)", "summary_of_the_method": "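SF767 glioblastoma cells, 2000 per well, grown 24 h, then exposed to increasing concentrations of compound for 72 h. Viable cells read by MTT with standard protocols. Media-only blank in each treatment group as background. Run in triplicate. LC50 read graphically from plots of % surviving cells against concentration.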"}, "Nucleic Acid [5]": {"tested_on": "Nucleic Acid", "experiment": "Binding affinity to calf thymus DNA assessed as decrease in ethidium bromide fluorescence by FID assay", "format": "nucleic-acid assay, Bos taurus", "summary_of_the_method": "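Concentration-response FID using plate conditions as in the screen (calf thymus DNA, ethidium bromide, Tris buffer). Compound added to final 0.1-50 μM, from gravimetrically prepared stocks. FD50 taken as concentration giving 50% fluorescence decrease within each compound's achievable range; maximum %F decrease measured experimentally.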"}}, "note": "*1 amine or outer side, *2 acyl side, *3 side chain or, on linkers, in order; H or OH if unused. Where a SMILES comes first, the peptide text is derived from it. Bridges are numbered along the chain shown (N, C = ends). Roman numbers before positions name the chains, in order. [ ]: non-standard residue; d: D form. Actinocin(1to9) = Cc1c2oc3c(C)ccc(C(=O)[*:2])c3nc-2c(C(=O)[*:1])c(N)c1=O; NMeV = CN[C@H](C(=O)O)C(C)C; Sar = CNCC(=O)O", "data": [{"compound": "CCOC(=O)Cn1c(=N)n(CCOc2cccc(C)c2)c2ccccc21", "values": [{"measurement": "ΔTm", "setting": "Nucleic Acid [1]", "value": "> 45", "unit": "°C"}, {"measurement": "Binding Decrease", "setting": "Nucleic Acid [2]", "value": 46, "unit": "%"}, {"measurement": "ΔTm", "setting": "Nucleic Acid [3]", "value": 0, "unit": "°C"}, {"measurement": "CC50", "setting": "[4]", "value": "> 50", "unit": "µM"}, {"measurement": "EC50", "setting": "Nucleic Acid [5]", "value": 7.7, "unit": "µM"}]}, {"compound": "Cc1c2oc3c(C)ccc(C(=O)N[C@@H]4C(=O)N[C@H](C(C)C)C(=O)N5CCC[C@H]5C(=O)N(C)CC(=O)N(C)[C@@H](C(C)C)C(=O)O[C@@H]4C)c3nc-2c(C(=O)N[C@@H]2C(=O)N[C@H](C(C)C)C(=O)N3CCC[C@H]3C(=O)N(C)CC(=O)N(C)[C@@H](C(C)C)C(=O)O[C@@H]2C)c(N)c1=O", "note": "[DACTINOMYCIN] (I: T[dV]P[Sar][NMeV] / II: T[dV]P[Sar][NMeV]; ester I:1-I:C, II:1-II:C; linker I:N-II:N via Actinocin(1to9))", "values": [{"measurement": "ΔTm", "setting": "Nucleic Acid [1]", "value": "> 45", "unit": "°C"}, {"measurement": "Binding Decrease", "setting": "Nucleic Acid [2]", "value": 63, "unit": "%"}, {"measurement": "ΔTm", "setting": "Nucleic Acid [3]", "value": 10, "unit": "°C"}, {"measurement": "EC50", "setting": "Nucleic Acid [5]", "value": 4.3, "unit": "µM"}]}, {"compound": "CC(C)c1ccc(CNCCC(c2ccccc2)c2ccco2)cc1", "note": "(stereo not drawn)", "values": [{"measurement": "ΔTm", "setting": "Nucleic Acid [1]", "value": "> 45", "unit": "°C"}, {"measurement": "Binding Decrease", "setting": "Nucleic Acid [2]", "value": 34, "unit": "%"}, {"measurement": "ΔTm", "setting": "Nucleic Acid [3]", "value": 0, "unit": "°C"}, {"measurement": "CC50", "setting": "[4]", "value": 13, "unit": "µM"}, {"measurement": "EC50", "setting": "Nucleic Acid [5]", "value": 13.5, "unit": "µM"}]}, {"compound": "Cn1cc(NC(=O)c2cc(NC(=O)CNC(=N)N)cn2C)cc1C(=O)NCCC(=N)N", "note": "[NETROPSIN]", "values": [{"measurement": "ΔTm", "setting": "Nucleic Acid [1]", "value": 45, "unit": "°C"}, {"measurement": "Binding Decrease", "setting": "Nucleic Acid [2]", "value": 32, "unit": "%"}, {"measurement": "ΔTm", "setting": "Nucleic Acid [3]", "value": 0, "unit": "°C"}, {"measurement": "EC50", "setting": "Nucleic Acid [5]", "value": 5.1, "unit": "µM"}]}, {"compound": "CCc1ccc(C2NCc3ccccc3-n3cccc32)cc1", "note": "(stereo not drawn)", "values": [{"measurement": "ΔTm", "setting": "Nucleic Acid [1]", "value": "> 45", "unit": "°C"}, {"measurement": "Binding Decrease", "setting": "Nucleic Acid [2]", "value": 36, "unit": "%"}, {"measurement": "ΔTm", "setting": "Nucleic Acid [3]", "value": 0, "unit": "°C"}, {"measurement": "CC50", "setting": "[4]", "value": 35, "unit": "µM"}, {"measurement": "EC50", "setting": "Nucleic Acid [5]", "value": 9.4, "unit": "µM"}]}, {"compound": "Cc1cccn2c(=O)c3cc(C(=O)NCCc4ccccc4)c(=N)n(CCc4ccccc4)c3nc12", "values": [{"measurement": "ΔTm", "setting": "Nucleic Acid [1]", "value": 0, "unit": "°C"}, {"measurement": "Binding Decrease", "setting": "Nucleic Acid [2]", "value": 22, "unit": "%"}, {"measurement": "ΔTm", "setting": "Nucleic Acid [3]", "value": 10, "unit": "°C"}, {"measurement": "CC50", "setting": "[4]", "value": "> 25", "unit": "µM"}, {"measurement": "EC50", "setting": "Nucleic Acid [5]", "value": 7.7, "unit": "µM"}]}, {"compound": "CCc1ccc2c(C)nc(NC3=NC(C)(C)C=C(C)N3)nc2c1", "values": [{"measurement": "ΔTm", "setting": "Nucleic Acid [1]", "value": 10, "unit": "°C"}, {"measurement": "Binding Decrease", "setting": "Nucleic Acid [2]", "value": 40, "unit": "%"}, {"measurement": "ΔTm", "setting": "Nucleic Acid [3]", "value": 0, "unit": "°C"}, {"measurement": "CC50", "setting": "[4]", "value": 2.6, "unit": "µM"}, {"measurement": "EC50", "setting": "Nucleic Acid [5]", "value": 7.7, "unit": "µM"}]}, {"compound": "Cc1ccc(Nc2nc(N)nc(CN3CCC(Cc4ccccc4)CC3)n2)cc1", "values": [{"measurement": "ΔTm", "setting": "Nucleic Acid [1]", "value": "> 45", "unit": "°C"}, {"measurement": "Binding Decrease", "setting": "Nucleic Acid [2]", "value": 32, "unit": "%"}, {"measurement": "ΔTm", "setting": "Nucleic Acid [3]", "value": 0, "unit": "°C"}, {"measurement": "CC50", "setting": "[4]", "value": 26, "unit": "µM"}, {"measurement": "EC50", "setting": "Nucleic Acid [5]", "value": 5.5, "unit": "µM"}]}, {"compound": "CC(C)c1ccc(CNc2ccc3c(c2)ncn3C)cc1", "values": [{"measurement": "ΔTm", "setting": "Nucleic Acid [1]", "value": "> 45", "unit": "°C"}, {"measurement": "Binding Decrease", "setting": "Nucleic Acid [2]", "value": 32, "unit": "%"}, {"measurement": "ΔTm", "setting": "Nucleic Acid [3]", "value": 0, "unit": "°C"}, {"measurement": "CC50", "setting": "[4]", "value": 10, "unit": "µM"}, {"measurement": "EC50", "setting": "Nucleic Acid [5]", "value": 4.4, "unit": "µM"}]}]}
